# High-throughput results (PubChem BioAssay)
# Only some compounds are listed: those with a hit (about 9% of all), similar ones and a draw of the others.
# D1 mod = D1 dopamine receptor (human) allosteric modulation; B-score at 10 µM; HEK293 D1, CRE-luciferase, dopamine EC30 potentiation; actives deviate in either direction; P21728; actives 5.9% (n = 58,000);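 active = luminescence count or its row- and column-corrected plate score outside the 99.7% band of the plate's sample wells, on either side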
# M1 agonist = M1 muscarinic receptor agonism; CHO-M1 cells, Fluo-4 calcium fluorescence, agonist mode; stronger effect = higher value; B-score at 10 µM; actives 3% (n = 64,000); AID 626;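 active = fluorescence rise, raw or as B-score row- and column-corrected plate score, outside the 99.7% band of its plate's samples, either direction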
# M1 antag = M1 muscarinic receptor (rat) antagonism; CHO-M1 cells, Fluo-4 calcium, ACh EC80 antagonist mode; stronger effect = lower value; B-score at 10 µM; actives 3.4% (n = 64,000);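 active = calcium fluorescence response, raw or row-and-column corrected B-score, differing from the plate sample mean either way at a set confidence level, mostly lower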
# Target sequence (P08482 whole entry, looked up): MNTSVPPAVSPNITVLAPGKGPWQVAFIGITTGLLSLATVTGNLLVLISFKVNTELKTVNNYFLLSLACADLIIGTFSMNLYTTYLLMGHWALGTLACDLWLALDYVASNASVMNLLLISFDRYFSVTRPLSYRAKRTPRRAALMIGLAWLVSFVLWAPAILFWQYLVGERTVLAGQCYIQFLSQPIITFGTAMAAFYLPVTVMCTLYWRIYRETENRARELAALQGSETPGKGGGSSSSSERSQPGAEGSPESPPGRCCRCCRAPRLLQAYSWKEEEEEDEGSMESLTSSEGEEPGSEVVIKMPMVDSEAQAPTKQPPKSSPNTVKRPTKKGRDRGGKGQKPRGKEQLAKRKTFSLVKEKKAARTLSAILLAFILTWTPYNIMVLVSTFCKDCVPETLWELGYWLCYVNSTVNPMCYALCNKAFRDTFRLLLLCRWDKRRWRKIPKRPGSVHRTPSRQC
# AP complement = alternative pathway complement inhibition, orthogonal assay; AID 1235; inhibition, % at 5 µM; Human serum alternative complement pathway, LPS-coated ELISA, C3 deposition; tested in compound mixtures; actives 0.08% (n = 62,000);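 active = inhibition above 30% in each of the two pooled mixtures holding the compound, so the lower value exceeds 30%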;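 also: 0% = serum in Mg-EGTA without compound and 100% = EDTA serum blank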
#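 Assay system: Human serum alternative complement pathway, C3 deposition on LPS-coated wells | Incubation: 1 h serum-compound exposure at 37 °C | Doses: 5 µM per compound in ten-compound mixtures | Read-out: Percent inhibition | Technique: ELISA with HRP anti-human C3 antibody, TMB substrate, absorbance 450 nm | Replication: Two pool placements per compound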
# mHtt clearance = mutant huntingtin protein clearance; actives 0.42% (n = 47,000); HeLa Exon1htt(103Q)mCFP, aggregate imaging; zero = plate's median compound well; AID 853; inhibition, % at 1.5 µM;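 active = inhibition of aggregate fluorescence above about 70%, also judged a hit by eye on the cell image, limit read from the data, passing the limit was not always enough; inconclusive = no rule stated for this call; inactive = not judged a hit on image review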;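 also: cells exposed to compound for three days before fixation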
# Active calls of the source: *; ? = inconclusive; nt = no result shown.
SMILES,D1 mod,M1 agonist,M1 antag,AP complement,mHtt clearance
O=c1ccccn1Cc1ccccc1F,0.97,0.89,0.42,5,24
O=C(CN1CCN(C(=O)c2ccccc2F)CC1)Nc1ccc(Br)cc1,0.023,-1.1,-0.3,12,nt
O=S(=O)(N1CCOCC1)n1nnc2ccccc21,0.34,0.75,0.95,8,24
O=C(NC12CC3CC(CC(C3)C1)C2)N1CCC(O)CC1,0.084,0.43,-0.017,5,-59
Cc1nc(Nc2ncc3c(n2)CCCC3=O)nc2ccccc12,nt,0.92,0.66,nt,nt
COc1ccc(C(=O)Nn2c(SCC(=O)NCc3ccco3)nc3ccccc3c2=O)cc1,-9.3*,-1.1,-0.45,-1,nt
C=CCn1c(=N)n(CC(O)COc2ccccc2OC)c2ccccc21 (centres undefined),-5.4*,-0.035,-1.1,9,56
Nc1c2c(nc3ccn(-c4ccccc4)c(=O)c13)CCCCC2,-4.7*,0.34,-1.5,6,-9
Cc1nc(NC2=NCN(Cc3ccccc3)CN2)nc2ccccc12,-0.17,4.5*,0.7,-16,nt
CCOC(=O)c1[nH]c2cc(OC)c(OC)cc2c1NC(=O)c1ccc2c(c1)OCO2,nt,0.47,-0.29,5,3
COc1cc(N2CCCC2)c(OC)cc1/C=c1/sc2nc3ccccc3n2c1=O,0.13,13*,0.27,nt,?
COc1ccc(Nc2nnc(-c3ccc(N4CCOCC4)c([N+](=O)[O-])c3)c3ccccc23)cc1,nt,nt,nt,nt,-67
Fc1cccc2sc(Nc3nnc(-c4ccco4)o3)nc12,-2.7*,0.29,-0.48,3,14
Cc1ccc(Nc2nc(N)nc(CSCCO)n2)cc1,nt,nt,nt,nt,9
C/C=C/c1ccc(Oc2nnnn2-c2ccc(C(N)=O)cc2)c(OC)c1,-6.5*,-0.78,-0.13,1,nt
CC(=O)c1cccc(NC(=O)NCc2ccccn2)c1,-1.4,3.1*,1.1,7,45
CCCCOc1ccc(CNn2c(C)nc3ccccc3c2=O)cc1,nt,-0.48,0.0013,18,18
O=C(COC(=O)C1c2ccccc2Oc2ccccc21)NC1CCS(=O)(=O)C1 (centres undefined),-0.02,-0.05,1.3,-6,51
N=c1n(Cc2ccccc2)c2ccccc2n1CC(O)c1ccccc1 (centres undefined),-3.6,-0.28,0.086,29,nt
CN(C)Cc1cc(CCNC(=O)c2ccc(Cl)cc2)ccc1O,-2.9*,nt,nt,11,-1
Cc1cccc(NC(=O)C2CC(O)CN2C(=O)OCc2ccccc2)c1 (centres undefined),-3.9*,0.37,0.048,8,-52
Cc1ccc(-n2cnc3scc(-c4cccs4)c3c2=O)cc1,nt,nt,nt,nt,52
O=C(c1ccc(Cl)cc1)N1CCCCC(Sc2nnc(-c3ccc4c(c3)OCO4)o2)C1=O (centres undefined),-10*,-0.0068,-0.0053,-9,nt
O=S(=O)(Cc1ccccc1)N1CCc2ccccc21,-0.51,8.3*,-0.19,13,nt
CC(=O)c1cc(C#N)c(SCCC(C)C)nc1C,3.3,0.43,-0.92,13,11
SMILES,D1 mod,M1 agonist,M1 antag,AP complement,mHtt clearance
N#Cc1c(-c2ccccc2)nc(SCc2nc(N)nc(N3CCCCC3)n2)[nH]c1=O,-3.2*,1.6,0.45,7,42
Cc1nc2sc3c(c2c2nc(-c4ccco4)nn12)CC(C)(C)OC3,-0.32,nt,nt,9,nt
COc1ccccc1CC(=O)N1CCCC1,0.92,-0.29,0.016,5,nt
CCN(CC)c1ccc2cc(C(=O)Nc3ccc(-n4cnnn4)c(OC)c3)c(=O)oc2c1,1.5,20*,-1.2,11,nt
CN(C)S(=O)(=O)c1ccc2c(c1)c(=O)c(C(=O)N1CCOCC1)cn2C,0.47,0.57,0.88,11,11
COC(=O)c1ccccc1NC(=O)C1CCCN(S(=O)(=O)c2ccccc2)C1 (centres undefined),-0.13,0.99,-0.092,30,4
Cn1c(-c2ccc(F)cc2)cnc1NCc1ccccc1,-3.4*,0.16,-0.79,11,nt
COc1ccccc1N1CCN(C(=O)c2oc3ccccc3c2C)CC1,-0.9,0.77,-4.5*,3,nt
CCCCCn1c(N2CCN(c3cccc(Cl)c3)CC2)nc2c1c(=O)[nH]c(=O)n2C,4.9*,-0.039,-0.62,14,54
CNC(=O)c1cc2c(=O)n3cc(C)ccc3nc2n(C(C)C)c1=N,0.056,17*,-0.29,12,nt
O=c1[nH]c2cc3c(cc2cc1CN(Cc1nnnn1CC1CCCO1)C1CCCC1)OCO3 (centres undefined),-3.3*,0.59,-1.1,12,nt
COCCNC(=O)CN(C(=O)CCC(=O)Nc1nccs1)c1ccccc1OC,0.39,0.0042,-0.03,8,nt
O=C(On1c(-c2ccccc2)nc2ccccc2c1=O)c1ccco1,-3.4*,nt,nt,16,36
